Measured values published in ChEMBL document CHEMBL4342471, “Discovery of Thieno[2,3-d]pyrimidine-Based Hydroxamic Acid Derivatives as Bromodomain-Containing Protein 4/Histone Deacetylase Dual Inhibitors Induce Autophagic Cell Death in Colorectal Carcinoma Cells” (J Med Chem, 2020).
Activity calls are given as the source filed them. The rule behind the calls is not given here.

How the values were obtained:
[1] = target: T1, Bromodomain-containing protein 4 (Homo sapiens, UniProt O60885); assay: Inhibition of BRD4 in human HCT116 cells assessed as induction of autophagic flux by measuring accumulation of p62 at 0.5 uM after 24 hrs in presence of auto-phagolysosome inhibitor, bafilomycin-A1 by Western blot analysis; assay type: cell-based
Procedure, shortened: (§1)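 HCT-116 cells received 0.5 μM compound with or without bafilomycin-A1 for 24 hours. LC3 and p62 protein were then analysed by western blot.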

[2] = target: T1, Bromodomain-containing protein 4; assay: Inhibition of BRD4 in human HCT116 cells assessed as induction of autophagic flux by measuring accumulation of LC3-II at 0.5 uM after 24 hrs in presence of auto-phagolysosome inhibitor, bafilomycin-A1 by Western blot analysis; assay type: cell-based; procedure, shortened: as §1
[3] = tested on: DLD-1; assay: Antiproliferative activity against human DLD1 cells assessed as reduction in cell viability measured after 24 to 48 hrs by MTT assay; assay type: functional, cell-based
[4] = tested on: HCT-116; assay: Induction of apoptosis in human HCT116 cells assessed as late apoptotic cells at 0.2 uM by Annexin-V FITC/propidium iodide staining-based flow cytometry (reference value: 3.51 %); assay type: functional
[5] = Toxicity in BALB/cAnNCrl mouse xenografted with human HCT116 cells assessed as effect on kidney morphological changes at 15 to 30 mg/kg, po administered on day 1 to day 19 measured on day 19 by hematoxylin and eosin staining based assay; assay type: organism-based; settings: in vivo
Procedure, shortened: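 HCT-116 xenograft mice dosed orally at 15 or 30 mg/kg for 19 days, saline as vehicle control; body weights tracked, and main organs sectioned and H&E-stained at study end.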

[6] = target: Histone deacetylase 3 (Homo sapiens, UniProt O15379); assay: Inhibition of HDAC3 (unknown origin) using biotinylated histone H3 KAc peptide (1 to 21 residues) as substrate by HTRF assay
Chain of Histone deacetylase 3 (O15379 whole entry, the tested form may be a part): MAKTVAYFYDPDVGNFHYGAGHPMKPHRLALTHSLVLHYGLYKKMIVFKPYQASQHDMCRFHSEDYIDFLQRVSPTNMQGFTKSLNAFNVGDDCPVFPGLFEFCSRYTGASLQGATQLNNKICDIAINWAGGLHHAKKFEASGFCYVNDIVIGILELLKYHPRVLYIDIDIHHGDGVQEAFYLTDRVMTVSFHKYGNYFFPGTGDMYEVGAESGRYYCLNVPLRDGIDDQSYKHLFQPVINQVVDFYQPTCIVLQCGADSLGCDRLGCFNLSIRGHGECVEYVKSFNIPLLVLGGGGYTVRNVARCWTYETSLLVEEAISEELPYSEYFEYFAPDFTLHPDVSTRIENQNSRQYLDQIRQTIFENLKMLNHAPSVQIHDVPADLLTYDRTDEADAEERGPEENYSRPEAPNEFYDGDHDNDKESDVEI

[7] = tested on: HCT-116; assay: Induction of apoptosis in human HCT116 cells assessed as necrotic cells at 0.2 uM by Annexin-V FITC/propidium iodide staining-based flow cytometry (reference value: 0.304 %); assay type: functional
[8] = tested on: Mus musculus; assay: Increase in LIFR expression in tumor tissue of BALB/cAnNCrl mouse xenografted with human HCT116 cells at 15 to 30 mg/kg, po administered on day 1 to day 19 measured on day 19 by immunohistochemical analysis; assay type: functional, organism-based
Procedure, shortened: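 HCT-116 xenograft mice were dosed orally at 15 or 30 mg/kg, or 30 mg/kg for reference agents, for 19 days, with vehicle or saline controls. Tumor sections were stained for Ki-67, c-Myc, Ac-H3, BRD4, LC3-II, LIFR and p-STAT3 by immunohistochemistry, and TUNEL staining was used as the apoptosis marker.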

[9] = target: Histone deacetylase 2 (Homo sapiens, UniProt Q92769)
Chain of Histone deacetylase 2 (Q92769 whole entry): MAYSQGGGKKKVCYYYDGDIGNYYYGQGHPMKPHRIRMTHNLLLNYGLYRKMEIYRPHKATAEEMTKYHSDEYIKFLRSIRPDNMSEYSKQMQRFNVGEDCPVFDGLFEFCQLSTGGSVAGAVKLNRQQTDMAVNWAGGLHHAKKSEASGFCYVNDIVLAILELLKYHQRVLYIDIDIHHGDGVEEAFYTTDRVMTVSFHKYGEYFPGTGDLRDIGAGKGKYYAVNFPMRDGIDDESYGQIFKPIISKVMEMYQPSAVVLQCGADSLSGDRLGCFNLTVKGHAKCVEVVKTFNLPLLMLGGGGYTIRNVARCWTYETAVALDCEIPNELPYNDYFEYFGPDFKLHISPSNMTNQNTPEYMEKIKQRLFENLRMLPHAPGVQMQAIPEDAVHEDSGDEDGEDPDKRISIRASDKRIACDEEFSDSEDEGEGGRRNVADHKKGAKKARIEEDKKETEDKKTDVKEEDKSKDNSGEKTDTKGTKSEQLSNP

[10] = tested on: HT-29; assay: Cytotoxicity against human HT-29 cells assessed as reduction in cell viability; assay type: functional, cell-based
Procedure, shortened: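 Antiproliferative IC50 values were measured by MTT assay across a panel of colorectal carcinoma cell lines and normal colorectal epithelial cells.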

[11] = organism: Homo sapiens; assay: Inhibition of BRD4/HDAC in human HCT116 cells assessed as inhibition of IL6-JAK-STAT3 signaling pathway by measuring decrease in JAK1 expression at 0.5 uM after 24 hrs by Western blot analysis; assay type: cell-based
Procedure, shortened: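 HCT-116 cells treated 24 h with 0.5 µM, 5.0 µM or 10 µM test agent depending on compound; OSMR, LIFR and downstream pathway proteins detected by western blot.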

[12] = tested on: HCT-116; assay: Induction of apoptotic cell death in human HCT116 cells by Annexin-V FITC/propidium iodide staining-based flow cytometry; assay type: functional
[13] = target: T1, Bromodomain-containing protein 4; assay: Inhibition of BRD4 in human HCT116 cells transfected with ATG5 siRNA assessed as activation of AMPK-alpha at 0.5 uM by Western blot analysis; assay type: cell-based
Procedure, shortened: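 HCT-116 cells first transfected with ATG5 siRNA or scramble siRNA; after silencing, exposed to 0.5 µM test agent or normal saline, then ATG5, AMPKα, p-AMPKα, p62 and LC3 protein assessed by western blot.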

[14] = target: T1, Bromodomain-containing protein 4; assay: Inhibition of human recombinant His-tagged BRD4 BD2 domain using H-SGRGK(Ac)GGK(Ac)GLGK-(Ac)GGAK(Ac)RHRK(Biotin)-OH as substrate preincubated with enzyme for 30 mins followed by substrate addition measured after 30 mins by AlphaScreen assay
[15] = target: T2, Protein deacetylase HDAC6 (Homo sapiens, UniProt Q9UBN7); assay: Inhibition of HDAC6 (unknown origin) using biotinylated histone H3 KAc peptide (1 to 21 residues) as substrate by HTRF assay
T2 sequence (Q9UBN7 whole entry): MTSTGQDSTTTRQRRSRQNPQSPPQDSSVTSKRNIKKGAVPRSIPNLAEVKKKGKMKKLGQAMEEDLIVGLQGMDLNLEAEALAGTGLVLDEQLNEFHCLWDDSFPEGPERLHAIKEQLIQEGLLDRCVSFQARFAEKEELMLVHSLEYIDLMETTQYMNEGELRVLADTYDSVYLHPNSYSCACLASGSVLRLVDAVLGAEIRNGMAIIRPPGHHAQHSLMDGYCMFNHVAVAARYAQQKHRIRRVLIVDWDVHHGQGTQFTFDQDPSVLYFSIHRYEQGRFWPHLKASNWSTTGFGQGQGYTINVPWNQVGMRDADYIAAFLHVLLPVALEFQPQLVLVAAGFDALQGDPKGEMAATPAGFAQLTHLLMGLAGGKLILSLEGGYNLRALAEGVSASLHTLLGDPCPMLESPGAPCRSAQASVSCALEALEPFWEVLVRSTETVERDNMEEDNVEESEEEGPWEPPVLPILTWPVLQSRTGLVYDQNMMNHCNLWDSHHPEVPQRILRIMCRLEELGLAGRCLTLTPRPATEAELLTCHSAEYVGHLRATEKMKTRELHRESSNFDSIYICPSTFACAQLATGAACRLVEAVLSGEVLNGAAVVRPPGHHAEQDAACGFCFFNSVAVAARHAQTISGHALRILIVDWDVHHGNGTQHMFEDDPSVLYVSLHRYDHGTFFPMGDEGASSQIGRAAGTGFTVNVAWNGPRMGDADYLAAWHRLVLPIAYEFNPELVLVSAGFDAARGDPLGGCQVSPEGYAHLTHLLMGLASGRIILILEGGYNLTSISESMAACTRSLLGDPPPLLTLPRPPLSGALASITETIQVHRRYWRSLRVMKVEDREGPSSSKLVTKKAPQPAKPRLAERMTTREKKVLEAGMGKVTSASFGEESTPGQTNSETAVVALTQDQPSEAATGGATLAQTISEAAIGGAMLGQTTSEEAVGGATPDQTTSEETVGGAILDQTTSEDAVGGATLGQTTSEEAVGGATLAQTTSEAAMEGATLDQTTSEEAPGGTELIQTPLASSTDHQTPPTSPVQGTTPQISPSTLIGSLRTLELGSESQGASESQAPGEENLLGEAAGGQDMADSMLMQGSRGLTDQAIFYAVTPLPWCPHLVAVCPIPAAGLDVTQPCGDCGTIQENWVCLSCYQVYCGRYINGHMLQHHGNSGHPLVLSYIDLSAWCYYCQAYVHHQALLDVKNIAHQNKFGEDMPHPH

Cc1cc(-c2nc3sc4c(c3c(=O)[nH]2)CCN(C)C4)cc(C)c1OCCCCCC(=O)NO
inhibition [1]: inactive | inhibition [2]: inactive | IC50 [3]: 2110 nM | Activity [4]: 23% | Activity [5]: Non-Toxic | IC50 [6]: 75 nM | Activity [7]: 7.01% | Activity [8]: inactive | IC50 [9]: 58 nM | Activity [10]: Active | inhibition [11]: Active | Activity [12]: Dose-dependent effect | inhibition [13]: Active | IC50 [14]: 2050 nM | IC50 [15]: 73 nM
